Legend:
Histone deacetylase 1 [1] = biological target: T1, Histone deacetylase 1 (Homo sapiens, UniProt Q13547); assay: Inhibition of recombinant human HDAC1 at 1 uM using Z-(Ac)Lys-AMC as substrate after 90 mins by fluorescence based micro plate assay
Method in brief: (§1)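 Recombinant human HDAC1 or HDAC6 incubated 90 min at 37 °C with 10.5 μM ZMAL (Z-(Ac)Lys-AMC) and increasing inhibitor concentrations, using a homogeneous fluorescence assay. Fluorescence read at Ex 390/Em 460 nm.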

Histone deacetylase 1 [2] = biological target: T1, Histone deacetylase 1; assay: Inhibition of recombinant human HDAC1 at 10 uM using Z-(Ac)Lys-AMC as substrate after 90 mins by fluorescence based micro plate assay; method in brief: as §1
[3] = biological target: T2, Protein deacetylase HDAC6 (Homo sapiens) (UniProt Q9UBN7); assay: Inhibition of recombinant human HDAC6 at 1 uM using Z-(Ac)Lys-AMC as substrate after 90 mins by fluorescence based micro plate assay; method in brief: as §1
T2 sequence (whole entry): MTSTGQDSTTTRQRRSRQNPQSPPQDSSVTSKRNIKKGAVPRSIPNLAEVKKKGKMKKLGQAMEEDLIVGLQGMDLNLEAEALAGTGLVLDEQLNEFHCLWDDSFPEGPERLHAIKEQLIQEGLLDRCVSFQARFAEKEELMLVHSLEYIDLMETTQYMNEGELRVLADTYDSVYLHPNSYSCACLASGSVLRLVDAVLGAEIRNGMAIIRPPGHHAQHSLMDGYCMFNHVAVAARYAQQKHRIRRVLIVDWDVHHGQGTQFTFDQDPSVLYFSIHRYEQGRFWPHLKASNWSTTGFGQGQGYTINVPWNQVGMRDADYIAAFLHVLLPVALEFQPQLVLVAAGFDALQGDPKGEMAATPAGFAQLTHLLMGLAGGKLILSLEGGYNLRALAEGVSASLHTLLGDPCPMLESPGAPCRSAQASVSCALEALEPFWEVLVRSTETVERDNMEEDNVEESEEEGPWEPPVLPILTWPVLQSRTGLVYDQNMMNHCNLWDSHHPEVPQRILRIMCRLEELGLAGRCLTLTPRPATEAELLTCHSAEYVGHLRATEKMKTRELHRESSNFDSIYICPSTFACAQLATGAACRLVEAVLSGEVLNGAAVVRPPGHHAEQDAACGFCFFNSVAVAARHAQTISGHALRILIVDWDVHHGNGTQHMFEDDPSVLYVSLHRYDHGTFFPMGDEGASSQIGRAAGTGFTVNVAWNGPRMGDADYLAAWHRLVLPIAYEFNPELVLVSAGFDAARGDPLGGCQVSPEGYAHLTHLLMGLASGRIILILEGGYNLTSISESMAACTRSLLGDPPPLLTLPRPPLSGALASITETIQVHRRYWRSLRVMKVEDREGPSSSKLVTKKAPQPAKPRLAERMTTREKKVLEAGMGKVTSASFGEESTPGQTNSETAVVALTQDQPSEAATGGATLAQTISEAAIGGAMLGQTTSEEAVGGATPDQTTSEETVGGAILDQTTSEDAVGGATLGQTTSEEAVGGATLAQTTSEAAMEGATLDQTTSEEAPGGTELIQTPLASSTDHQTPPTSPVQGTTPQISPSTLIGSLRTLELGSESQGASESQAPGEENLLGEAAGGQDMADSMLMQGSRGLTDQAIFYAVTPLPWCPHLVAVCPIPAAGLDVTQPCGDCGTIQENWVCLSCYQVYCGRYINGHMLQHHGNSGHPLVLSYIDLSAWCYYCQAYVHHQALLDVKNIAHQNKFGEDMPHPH

[4] = biological target: T2, Protein deacetylase HDAC6 (Homo sapiens); assay: Inhibition of recombinant human HDAC6 at 10 uM using Z-(Ac)Lys-AMC as substrate after 90 mins by fluorescence based micro plate assay; method in brief: as §1
Histone deacetylase 8 = biological target: T3, Histone deacetylase 8 (Homo sapiens, UniProt Q9BY41); assay: Inhibition of human recombinant HDAC8 using H2N-Arg-His-Lys(Ac)-Lys(Ac)-AMC as substrate after 90 mins by fluorescence based micro plate assay
T3 sequence (Q9BY41 whole entry): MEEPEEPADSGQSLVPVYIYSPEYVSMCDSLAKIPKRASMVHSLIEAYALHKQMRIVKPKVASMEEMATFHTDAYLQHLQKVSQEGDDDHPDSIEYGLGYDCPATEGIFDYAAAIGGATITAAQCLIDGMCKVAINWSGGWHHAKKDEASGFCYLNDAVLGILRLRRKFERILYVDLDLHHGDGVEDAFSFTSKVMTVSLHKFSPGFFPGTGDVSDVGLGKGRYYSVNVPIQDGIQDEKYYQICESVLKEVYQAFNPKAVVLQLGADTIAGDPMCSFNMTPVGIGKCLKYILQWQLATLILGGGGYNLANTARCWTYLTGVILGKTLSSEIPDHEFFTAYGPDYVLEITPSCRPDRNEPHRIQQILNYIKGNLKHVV

Peregrin = biological target: T4, Peregrin (Homo sapiens, UniProt P55201); assay: Binding affinity to BRPF1 (unknown origin) by Isothermal titration calorimetry; settings: read-out: Kd
T4 sequence (P55201 whole entry): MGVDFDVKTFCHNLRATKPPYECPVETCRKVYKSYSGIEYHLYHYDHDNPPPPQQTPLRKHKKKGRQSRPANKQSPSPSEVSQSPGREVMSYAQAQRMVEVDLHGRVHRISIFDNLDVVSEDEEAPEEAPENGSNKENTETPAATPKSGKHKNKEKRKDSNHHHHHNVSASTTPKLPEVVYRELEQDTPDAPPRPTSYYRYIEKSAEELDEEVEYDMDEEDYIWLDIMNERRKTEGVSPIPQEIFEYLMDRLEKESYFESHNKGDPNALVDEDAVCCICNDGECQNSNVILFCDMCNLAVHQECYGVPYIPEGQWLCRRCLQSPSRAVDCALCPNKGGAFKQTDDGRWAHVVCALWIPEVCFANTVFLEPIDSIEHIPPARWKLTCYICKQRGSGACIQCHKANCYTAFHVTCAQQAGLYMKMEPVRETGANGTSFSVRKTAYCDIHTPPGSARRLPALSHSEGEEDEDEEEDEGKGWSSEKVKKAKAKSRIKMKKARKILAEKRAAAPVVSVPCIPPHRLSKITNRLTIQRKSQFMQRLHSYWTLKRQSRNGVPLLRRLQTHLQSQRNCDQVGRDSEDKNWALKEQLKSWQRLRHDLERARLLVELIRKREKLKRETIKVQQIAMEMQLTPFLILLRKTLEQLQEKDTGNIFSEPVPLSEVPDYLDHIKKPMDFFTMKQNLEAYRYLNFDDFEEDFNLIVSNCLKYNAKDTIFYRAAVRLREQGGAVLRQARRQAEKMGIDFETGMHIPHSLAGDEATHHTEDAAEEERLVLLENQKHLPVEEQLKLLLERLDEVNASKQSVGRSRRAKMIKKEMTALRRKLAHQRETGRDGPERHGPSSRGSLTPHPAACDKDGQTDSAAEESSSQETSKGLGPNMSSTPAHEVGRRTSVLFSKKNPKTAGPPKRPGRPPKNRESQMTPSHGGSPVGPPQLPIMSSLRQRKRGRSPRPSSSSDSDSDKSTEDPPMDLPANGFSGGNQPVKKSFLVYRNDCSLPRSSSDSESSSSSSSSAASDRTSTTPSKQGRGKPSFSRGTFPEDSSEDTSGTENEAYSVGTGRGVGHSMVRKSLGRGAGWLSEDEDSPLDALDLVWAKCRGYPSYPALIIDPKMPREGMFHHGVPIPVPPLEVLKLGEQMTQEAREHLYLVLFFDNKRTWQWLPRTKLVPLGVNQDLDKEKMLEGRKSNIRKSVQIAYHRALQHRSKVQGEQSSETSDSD
Method in brief: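 Isothermal titration calorimetry with recombinant BRPF1 (200–400 μM) in the injection syringe titrated into ligand (20–40 μM) in the sample cell. Kd was fitted from the titrations and reported with its P99 interval.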

THP-1 [5] = assay: Antiproliferative activity against human THP-1 assessed as reduction in cell growth at 100 uM by CellTiter-non radioactive cell proliferation assay; assay type: functional
THP-1 [6] = assay: Antiproliferative activity against human THP-1 assessed as reduction in cell growth at 20 uM by CellTiter-non radioactive cell proliferation assay; assay type: functional
THP-1 [7] = assay: Antiproliferative activity against human THP-1 assessed as reduction in cell growth at 4 uM by CellTiter-non radioactive cell proliferation assay; assay type: functional
HL-60 [8] = assay: Antiproliferative activity against human HL60 assessed as reduction in cell growth at 100 uM by CellTiter-non radioactive cell proliferation assay; assay type: functional
HL-60 [9] = assay: Antiproliferative activity against human HL60 assessed as reduction in cell growth at 20 uM by CellTiter-non radioactive cell proliferation assay; assay type: functional
HL-60 [10] = assay: Antiproliferative activity against human HL60 assessed as reduction in cell growth at 4 uM by CellTiter-non radioactive cell proliferation assay; assay type: functional
Method in brief: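 HL60 cells plated at 5000 per well and given inhibitor or DMSO vehicle immediately. Compounds diluted from 200x DMSO stocks; three replicates per concentration. Growth read by CellTiter 96 Aqueous (MTS) assay. GI50 is the concentration cutting metabolically active cells by 50% versus DMSO control, taken from absorbance against log concentration.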

THP-1 [11] = assay: Antiproliferative activity against human THP-1 assessed as reduction in cell growth at 1 uM by CellTiter-non radioactive cell proliferation assay; assay type: functional
HL-60 [12] = assay: Antiproliferative activity against human HL60 assessed as reduction in cell growth at 1 uM by CellTiter-non radioactive cell proliferation assay; assay type: functional
Histone deacetylase 1 [13] = biological target: T1, Histone deacetylase 1; assay: Inhibition of recombinant human HDAC1 using Z-(Ac)Lys-AMC as substrate after 90 mins by fluorescence based micro plate assay; method in brief: as §1
[14] = biological target: T5, Protein deacetylase HDAC6 (Homo sapiens, UniProt Q9UBN7); assay: Inhibition of recombinant human HDAC6 using Z-(Ac)Lys-AMC as substrate after 90 mins by fluorescence based micro plate assay; method in brief: as §1
T5 sequence (Q9UBN7 whole entry): T2 sequence (whole entry)

T1 sequence (Q13547 whole entry): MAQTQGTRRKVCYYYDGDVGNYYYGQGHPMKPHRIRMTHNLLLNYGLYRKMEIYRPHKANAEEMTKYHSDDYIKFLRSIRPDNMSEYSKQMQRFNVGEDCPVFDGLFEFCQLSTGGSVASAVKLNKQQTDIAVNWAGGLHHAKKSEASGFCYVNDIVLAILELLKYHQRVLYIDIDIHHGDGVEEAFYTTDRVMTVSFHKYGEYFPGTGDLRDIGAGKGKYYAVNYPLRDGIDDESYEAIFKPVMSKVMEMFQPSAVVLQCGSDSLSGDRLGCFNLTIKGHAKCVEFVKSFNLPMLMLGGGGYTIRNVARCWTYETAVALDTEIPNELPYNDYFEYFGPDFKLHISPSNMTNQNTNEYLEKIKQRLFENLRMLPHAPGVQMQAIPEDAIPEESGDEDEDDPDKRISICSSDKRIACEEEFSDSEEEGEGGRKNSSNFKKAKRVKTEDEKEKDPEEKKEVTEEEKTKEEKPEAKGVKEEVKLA

| Structure (SMILES) | inhibition (Histone deacetylase 1 [1]) | inhibition (Histone deacetylase 1 [2]) | inhibition [3] | inhibition [4] | IC50 (Histone deacetylase 8) | Kd (Peregrin) | IC50 (Histone deacetylase 1 [13]) | IC50 [14] | inhibition at 100 µM (THP-1 [5]) | inhibition at 20 µM (THP-1 [6]) | inhibition at 4 µM (THP-1 [7]) | inhibition at 100 µM (HL-60 [8]) | inhibition at 20 µM (HL-60 [9]) | inhibition at 4 µM (HL-60 [10]) | inhibition at 1 µM (THP-1 [11]) | inhibition at 1 µM (HL-60 [12]) |
| --- | --- | --- | --- | --- | --- | --- | --- | --- | --- | --- | --- | --- | --- | --- | --- | --- |
| COc1ccc(C(=O)NOCc2ccc(OC(C)=O)cc2)cc1S(=O)(=O)Nc1ccc2c(c1)cc(C)c(=O)n2C |  |  |  |  |  |  |  |  | 27% | 3% |  | 95% | 0% |  |  | 0% |
| COC(=O)c1ccc(CS(=O)(=O)Nc2ccc3c(c2)cc(C)c(=O)n3C)cc1 |  |  |  |  |  |  |  |  | 93% | 9% |  | 78% | 14% |  | 0% | 15% |
| COC(=O)c1ccc(S(=O)(=O)Nc2ccc3c(c2)cc(C)c(=O)n3C)cc1 |  |  |  |  |  |  |  |  | 95% | 85% |  | 68% | 22% |  | 0% | 5% |
| COc1ccc(C(=O)NO)cc1C(=O)Nc1ccc2c(c1)cc(C)c(=O)n2C |  |  |  |  | 65 nM | 857 nM | 6900 nM | 709 nM |  |  |  |  |  |  |  |  |

More lines, main results first:

| inhibition (Histone deacetylase 1 [1]) | inhibition (Histone deacetylase 1 [2]) | inhibition [3] | inhibition [4] | IC50 (Histone deacetylase 8) | Kd (Peregrin) | IC50 (Histone deacetylase 1 [13]) | IC50 [14] | Structure (SMILES) | inhibition at 100 µM (THP-1 [5]) | inhibition at 20 µM (THP-1 [6]) | inhibition at 4 µM (THP-1 [7]) | inhibition at 100 µM (HL-60 [8]) | inhibition at 20 µM (HL-60 [9]) | inhibition at 4 µM (HL-60 [10]) | inhibition at 1 µM (THP-1 [11]) | inhibition at 1 µM (HL-60 [12]) |
| --- | --- | --- | --- | --- | --- | --- | --- | --- | --- | --- | --- | --- | --- | --- | --- | --- |
| 13% | 31% | 13% | 59% | 560 nM | 234 nM |  |  | Cc1cc2cc(NS(=O)(=O)c3cc(C(=O)NO)ccc3Cl)ccc2n(C)c1=O | 21% | 8% | 16% | 33% | 32% | 29% |  |  |
| 2% | 26% | 3% | 33% | 465 nM |  |  |  | Cc1cc2cc(NS(=O)(=O)Cc3cccc(C(=O)NO)c3)ccc2n(C)c1=O | 0% | 0% |  | 0% | 0% | 0% | 0% |  |
|  | 20% | 28% | 84% | 3190 nM |  |  |  | Cc1cc2cc(NCc3cc(C(=O)NO)ccc3Cl)ccc2n(C)c1=O |  |  |  |  |  |  |  |  |

— ChEMBL document CHEMBL4765345, “Design, synthesis, and biological evaluation of dual targeting inhibitors of histone deacetylase 6/8 and bromodomain BRPF1” (Eur J Med Chem, 2020)
